For five molecules, Activity results are on record in ChEMBL document CHEMBL2086232, “Exploration of the SAR of anti-invasive chalcones: synthesis and biological evaluation of conformationally restricted analogues” (Bioorg Med Chem, 2012).

Molecules are shown by their SMILES. Active and inactive are the calls of the source. No cut-off for these calls is given here.

In series [1] the test system is MCF7/6. As to the kind of experiment: Antiinvasive activity against human MCF7/6 cells assessed as inhibition of cell invasion across chick precultured heart fragments at 1 umol/L after 8 days by chick heart invasion assay. Type of series: functional, cell-based. An outline of the steps:
(§1)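 Heart fragments from 9-day-old chick embryos were precultured, then confronted with aggregates of invasive human MCF-7/6 mammary carcinoma cells with test compound present. Replicate cultures were graded at each concentration.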

Series [2] has as its system MCF7/6. As to the kind of experiment: Antiinvasive activity against human MCF7/6 cells assessed as inhibition of cell invasion across chick precultured heart fragments at 100 umol/L after 8 days by chick heart invasion assay. Type of series: functional, cell-based. An outline of the steps:
as §1

Series [3] deals with MCF7/6. The series is described as follows: Antiinvasive activity against human MCF7/6 cells assessed as inhibition of cell invasion across chick precultured heart fragments at 10 umol/L after 8 days by chick heart invasion assay. Format: functional, cell-based. An outline of the steps: as §1
Series [4] relates to MCF7/6. The series is described as follows: Antiinvasive activity against human MCF7/6 cells assessed as inhibition of cell invasion across chick precultured heart fragments at 0.1 umol/L after 8 days by chick heart invasion assay. Type of series: functional, cell-based. An outline of the steps:
as §1

A short description of series [5]: Toxicity against chick precultured heart fragments at 10 umol/L after 8 days by histological analysis. Type of series: tissue-based, Gallus gallus. The following applies: chicken, 192 h, 10 µM.
Series [6] in a line: Cytotoxicity against human MCF7/6 cells at 10 umol/L after 8 days by histological analysis. Format: cell-based. Particulars: mcf7/6, 192 h, 10 µM. An outline of the steps:
(§2)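 Chick heart confronting cultures (9-day-old embryo precultured heart fragments plus MCF-7/6 aggregates, compound present) were examined on 7-µm histological sections. Replicate cultures were graded per concentration.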

Series [7] can be described thus: Cytotoxicity against human MCF7/6 cells at 100 umol/L after 8 days by histological analysis. Format: cell-based. Particulars: mcf7/6, 192 h, 100 µM. The gist of the method:
as §2

With `COc1ccc(C2=NOC(c3ccc(Cl)cc3)C2)cc1` (stereo not given), the outcome in the series with MCF7/6 [1] and in the series with MCF7/6 [2] was inactive.

As to `COc1cc(-c2oncc2-c2ccc(F)cc2)cc(OC)c1OC`, the outcome in the series with MCF7/6 [3] and in the series with MCF7/6 [1] was Active. For the same molecule, in the series on MCF7/6 [4], the result was inactive. In addition, the Activity result in series [5], in series [6] and in series [7] was “Toxic” in each case.

In the case of `COc1cc(-c2cc(-c3ccc(F)cc3)on2)cc(OC)c1OC`, the result in the series with MCF7/6 [3] and in the series on MCF7/6 [2] was Active. The outcome in the series with MCF7/6 [1] and in the series on MCF7/6 [4] was inactive. Further, the Activity entry in series [7] is listed as “Toxic”.

Regarding `COc1ccc(-c2cc(-c3ccc(Cl)cc3)on2)cc1`, the result in the series on MCF7/6 [3] and in the series with MCF7/6 [1] was inactive.

As to `COc1cc(C(=O)Cc2ccc(F)cc2)cc(OC)c1OC`, the result with MCF7/6 [3], in the series with MCF7/6 [1] and in the series on MCF7/6 [4] was inactive. Further, in series [7], the Activity result is “Toxic”. Also, the result with MCF7/6 [2] was Active.
